Only some compounds are listed: those with a hit (about 1.9% of all), similar ones and a draw of the others.
TDP2 absorb = human TDP2 enzyme inhibitors, primary screen, biochemical, epi absorbance, recombinant enzyme | 370,000 tested, 0.34% active | T5PNP hydrolysis, p-nitrophenol absorbance 415 nm | inhibition, % at 12.8 µM | Tyrosyl-DNA phosphodiesterase 2 (Homo sapiens), O95551;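 active = inhibition above the mean of all tested compounds plus 3 SD, set per campaign, cut at about 25% in these data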;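 also: 0% = DMSO with enzyme and 100% = buffer with substrate but no TDP2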
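Read-out basis: percent inhibition. System: recombinant human TDP2. Buffer or medium: Mg2+-containing Tris-HCl buffer, pH 7.5. Repeats: single replicate. Timing: reaction 2 h, 37 °C. Benchmarks: high control without enzyme, low control DMSO plus TDP2. Probe or stimulus: 5 mM T5PNP. Doses: 12.8 µM only. Measured by: epi absorbance of p-nitrophenol freed from T5PNP by hydrolysis.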
Rin1-Abl PPI inh = inhibitors of Rin1-Abl protein binding, primary screen, biochemical, TR-FRET. inhibition, % at 7.35 µM. 360,000 tested, 0.4% active. AID 588664, 2011; in the data active = inhibition above about 5%, passing the limit was not always enough
UHRF1 binding = UHRF1 methylated DNA binding inhibitors, primary screen, counter-screen for MBD2 inhibitor project, biochemical, TR-FRET, human UHRF1, single concentration. E3 ubiquitin-protein ligase UHRF1 (Homo sapiens), Q96T88. UHRF1 binding to methylated oligo. inhibition, % at 4.4 µM. 370,000 tested, 0.75% active; in the data active = inhibition above about 21%;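 also: UHRF1 SRA domain binding a hemimethylated CpG hairpin DNA probe; 0% = median of test compound wells and 100% = reference inhibitor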
MBD2 inh = inhibitors of MBD2 binding to methylated DNA, primary screen, biochemical, TR-FRET, DNA-binding domain, human | inhibition, % at 4.4 µM | Methyl-CpG-binding domain protein 2 (Homo sapiens), Q9UBB5 | 370,000 tested, 0.31% active | MBD2 binding to methylated oligonucleotide; in the data active = inhibition above about 13%
Target sequence (Q9UBB5 whole entry, looked up, the tested form may be a part): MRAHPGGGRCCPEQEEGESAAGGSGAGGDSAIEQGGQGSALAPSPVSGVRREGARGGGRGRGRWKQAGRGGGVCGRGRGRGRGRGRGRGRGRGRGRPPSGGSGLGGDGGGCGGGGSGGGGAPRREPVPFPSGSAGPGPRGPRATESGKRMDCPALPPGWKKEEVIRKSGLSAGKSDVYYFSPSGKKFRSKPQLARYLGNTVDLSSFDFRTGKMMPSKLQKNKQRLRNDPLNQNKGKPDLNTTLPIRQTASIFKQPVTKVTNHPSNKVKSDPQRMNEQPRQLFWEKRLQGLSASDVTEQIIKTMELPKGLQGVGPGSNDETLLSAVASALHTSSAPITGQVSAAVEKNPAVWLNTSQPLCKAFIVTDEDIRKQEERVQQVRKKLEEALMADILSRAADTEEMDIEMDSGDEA
LEDGF integ inh = blockers of LEDGF/p75-dependent integrase strand transfer – biochemical, TR-FRET, high throughput, primary screen; TR-FRET IN-LEDGF/p75 DNA integration, Eu/Cy5; AID 743269, 2014; 370,000 tested, 0.64% active; HIV-1 integrase (with human LEDGF/p75); inhibition, % at 3.7 µM;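 active = inhibition above the screen-wide mean plus 3 SD, cut at about 13% in these data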;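 also: signal is the Cy5 over europium emission ratio at 671 and 618 nm; 0% = plate median of compound wells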
Rin1-Abl confirm = Rin1-Abl binding inhibitor retest, confirmation, biochemical, TR-FRET; shares compounds with Rin1-Abl PPI inh; 1,300 tested, 49% active; purified proteins; inhibition, % at 7.35 µM
GFP quench-1 = GFP fluorescence inhibitors and quenchers, artefact control for Rin1-Abl interaction inhibitor project, biochemical; shares compounds with Rin1-Abl PPI inh; inhibitors/quenchers counterscreen; inhibition, % at 6.75 µM; 1,300 tested, 8.5% active;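 also: ABL1-eGFP fusion protein alone without its partner RIN1-SBP; 0% = protein with vehicle and 100% = wells lacking protein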
GFP quench dose = GFP fluorescence inhibitors and quenchers, dose response, artefact control for Rin1-Abl interaction inhibitor project, biochemical; GFP fluorescence interference/quenching counterscreen; shares compounds with Rin1-Abl PPI inh; IC50, µM; 230 tested, under 10 active; call rule not given here;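 also: ABL1-eGFP fusion protein alone without its RIN1 binding partner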
GFP quench-2 = GFP fluorescence inhibitors and quenchers, late-stage follow-up, artefact control for Rin1-Abl interaction inhibitor project, biochemical, dose response; GFP fluorescence quenching counterscreen; shares compounds with Rin1-Abl PPI inh; 25 tested, under 10 active; IC50, µM; call rule not given here
The depositor's hits bear a star; x = not tested or not shown. Rule as the data show it, unless noted: active = inhibition above about 6.5%; inactive = the rest.

SMILES	TDP2 absorb	Rin1-Abl PPI inh	UHRF1 binding	MBD2 inh	LEDGF integ inh	Rin1-Abl confirm	GFP quench-1	others
CCn1c2ccccc2c2cc(C=Nn3c(-c4ccccn4)n[nH]c3=S)ccc21	1	x	0	-7	-1	x	x
CCN(CC)C(=O)CSc1nc(COc2ccccc2)nc2ccccc12	5	42*	2	0	-6	37*	0
Cc1ccc(-c2cc(-c3ccccc3)c3c(N)c(S(C)(=O)=O)sc3n2)cc1	-14	-3	3	-4	8	x	x
CC1(C(=O)Nc2ccccc2)Cc2c(-c3cccc(C(N)=O)c3)ccnc2O1 (configuration not stated)	-5	14*	-1	-6	1	15*	-1
CN(Cc1ccccc1)C(=O)OCc1cn(Cc2ccccc2C(F)(F)F)nn1	6	x	-2	-5	6	x	x
O=C(O)c1ccc(COc2ccccc2Cl)cc1	8	5.0*	1	-3	-3	0	0
N#CC1=C(N)n2c(s/c(=C\c3cccs3)c2=O)=C(C#N)C1c1cccs1 (configuration not stated)	-7	-3	9	9	11	x	x
CCCN(C(=O)C1CCCN(c2ncnc3c2nc2n3CCCCC2)C1)c1ccc(F)cc1 (configuration not stated)	1	8.5*	1	-3	2	-2	-1
CCOC(=O)[C@]12CCCC=C1N(Cc1ccc(OC)cc1)C(=O)[C@@H]2CC(=O)NCCc1ccccc1OC	-6	x	-4	1	-1	x	x
Cc1cc(C)nc(N(C#N)Cc2ccccc2)n1	-4	7.2*	1	5	-3	-2	1
COP(=O)(O)[C@@H](CC(C)C)NC(=O)OCc1ccccc1	-4	x	2	1	0	x	x
C[C@H](CO)N1C[C@H](C)[C@@H](CN(C)Cc2ccc(-c3ccccc3)cc2)Oc2c(NS(=O)(=O)c3ccccc3)cccc2C1=O	-7	14*	0	0	-1	9.6*	0
COc1ccc(-n2c(SCC(=O)Nc3ccc(S(=O)(=O)Nc4cc(C)nc(C)n4)cc3)nnc2-c2ccco2)cc1	-4	x	2	0	-4	x	x
COc1ccc(-n2nc(C(=O)NCC(=O)NCC3CCCO3)c3ccccc3c2=O)c(OC)c1 (configuration not stated)	-3	4	2	-3	4	x	x
Cc1nc(C)n(C)c(=O)c1-c1ccccc1	-8	40*	-4	0	2	-1	0
N#Cc1ccccc1Sc1ccccc1C(=O)NCC(c1ccco1)N1CCCC1 (configuration not stated)	-12	49*	1	3	10	62*	1	GFP quench dose=>68;GFP quench-2=>68
COC(=O)[C@]12C[C@H](CC(=O)NCc3ccc(C)o3)C(=O)N(CCc3ccc(OC)c(OC)c3)C1=C[C@H](COCc1ccccc1)O[C@@H]2C	-15	x	-3	-5	4	x	x
Cc1ccc(C)c(NC(=O)C2C3C=CC(O3)C2C(=O)O)c1 (configuration not stated)	-5	7.6*	2	1	-5	0	0
Cc1ccc(S(=O)(=O)C2(C(=O)NC3CCCCC3)CC2)cc1	1	16*	4	0	0	0	1
COc1cccc(N(CC(=O)NCC2CCCO2)C(=O)CNS(=O)(=O)c2ccccc2)c1 (configuration not stated)	1	9.8*	-1	1	-8	-1	-1
O=C(O)c1cccc(COc2ccccc2Cl)c1	13	2	0	-1	0	x	x
CCOc1ccc(CN(C)C(=O)CCNC(=O)c2ccco2)cc1	5	8.6*	-2	2	-2	-1	1
C#CCNC(=O)C[C@H]1C[C@@]2(C(=O)OC)C(=C[C@H](C(C)(C)C)O[C@@H]2C)N(Cc2ccc(Cl)cc2Cl)C1=O	0	x	2	6	-2	x	x
CN1C(=O)C(Cl)(Cl)C(=O)c2ccccc21	x	18*	x	x	x	11*	2
CCOc1ccc(-n2c(SCc3cccc4ccccc34)nnc2-c2ccc(C)cc2)cc1	-11	x	0	8	2	x	x
SMILES	TDP2 absorb	Rin1-Abl PPI inh	UHRF1 binding	MBD2 inh	LEDGF integ inh	Rin1-Abl confirm	GFP quench-1	others
O=C(Nc1nnc(Cc2ccc(Cl)cc2)s1)c1ccco1	5	7.4*	-1	4	-3	-1	-1
CC(C)C(=O)N1C2CCC1CC(O)(c1ccc(F)cc1)C2 (configuration not stated)	-2	7.0*	0	3	-1	1	1
CC(=O)c1ccc(OCC(O)CN2CCN(c3ccccn3)CC2)cc1 (configuration not stated)	6	9.3*	1	4	-1	-1	0
COCCN(CCOC)C(=O)CSc1ccc(S(=O)(=O)N2CCN(C)CC2)cn1	-4	12*	3	2	-4	26*	1	GFP quench dose=>68
COC(=O)[C@]12C[C@H](CC(=O)NCCC(C)C)C(=O)N(Cc3ccc(Cl)cc3Cl)C1=C[C@H](COCc1ccccc1)O[C@@H]2C	-3	x	-2	-3	5	x	x
COc1ccc(C=NNC(=O)Cc2cc(=O)[nH][nH]2)c(OC)c1	12	x	-6	-2	-1	x	x
CCOC(=O)CCCCC(=O)c1[nH]c(=O)[nH]c1Cn1ccnc1	0	28*	4	-1	1	30*	0	GFP quench dose=>68
CCN(CC)c1ccc(S(=O)(=O)N2CCOCC2)cc1NC(=O)C1CC1	7	9.4*	3	4	-3	-2	-1
Cc1ccc(S(=O)(=O)Nc2cccc3c2O[C@H](CN(C)Cc2ccc(-c4ccccc4)cc2)[C@@H](C)CN([C@H](C)CO)C3=O)cc1	2	10*	1	3	2	9.7*	0
COc1ccc(S[C@]2(C(=O)N3CCN(c4ncccn4)CC3)CC(=O)N(C(=O)Nc3ccc(C)c(Cl)c3)[C@@H]2c2ccc(OC)cc2)cc1	-6	x	-1	-5	-1	x	x
O=C(Nc1ccc(OC(F)(F)F)cc1)Nc1nc2ncccn2c1-c1ccc(C(F)(F)F)cc1	-2	x	-3	4	5	x	x
CN(CCc1ccccn1)C(=O)c1ccc(Sc2ccccc2Cl)c([N+](=O)[O-])c1	4	x	2	5	1	x	x
Cc1ccc(C(=O)C2CCN(CC(=O)N3CC(C)CC(C)C3)CC2)cc1 (configuration not stated)	0	x	-1	-2	-2	x	x

Bioassay records deposited in PubChem by The Scripps Research Institute Molecular Screening Center.
